Results as given in ChEMBL document CHEMBL5260841, “Discovery of N-(4-(6-Acetamidopyrimidin-4-yloxy)phenyl)-2-(2-(trifluoromethyl)phenyl)acetamide (CHMFL-FLT3-335) as a Potent FMS-like Tyrosine Kinase 3 Internal Tandem Duplication (FLT3-ITD) Mutant Selective Inhibitor for Acute Myeloid Leukemia” (J Med Chem, 2019).
The source made the active and inactive calls. No cut-off for these calls is given here.

Legend:
[1] = Cytotoxicity against CHO cells assessed as inhibition of cell growth; assay type: toxicity, cell-based, Cricetulus griseus; conditions: chinese hamster
BaF3 [2] = assay: Antiproliferative activity against mouse BaF3 cells transfected with TEL fused FLT3 Y842R mutant assessed as cell growth inhibition incubated for 72 hrs by CCK-8 assay; assay type: functional
Summary of the method: (§1)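 Kinase-transformed isogenic BaF3 lines grown in RPMI 1640 with 10% FBS, 2% L-glutamine and pen/strep at 37 °C, 5% CO2. Seeded at 1500-3000 cells/well and treated with a compound concentration series for 72 h. Viability read by CCK8 absorbance at 450 nm.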

[3] = AUC (0 to t) in Sprague-Dawley rat at 1 mg/kg, iv; assay type: ADME, organism-based; design: dose 1 mg/kg, route iv; conditions: in vivo
Summary of the method: (§2)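 Sprague-Dawley rats dosed IV at 1 mg/kg or by oral gavage at 10 mg/kg. Parameters from plasma exposure: AUC(0-t), AUC(0-∞), MRT, T1/2, Tmax, Vz, CLz, Cmax. Values are mean ± SD from three animals.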

[4] = Clearance in Sprague-Dawley rat at 1 mg/kg, iv; assay type: ADME, organism-based; conditions: in vivo, read-out: CL(app) (converted); summary of the method: as §2
MV4-11 [5] = assay: Antitumor activity against human MV4-11 cells xenografted in nu/nu mouse assessed as increase in tumor cell apoptosis administered orally via gavage for 28 days by tunel staining based immunohistochemical analysis; assay type: functional; conditions: dose 25-100 mg/kg/day, route po, time 28.0 day
Summary of the method: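 Tumours taken from MV4-11 xenograft mice after 28 days of daily oral dosing. Tissue stained with HE, Ki-67 (proliferation) and TUNEL (apoptosis), and treated groups compared with the vehicle group.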

MOLM-13 [6] = assay: Induction of cell cycle arrest in human MOLM-13 cells harboring FLT3-ITD mutant assessed as accumulation of cells at G0/G1 phase at 0.1 uM incubated for 12 hrs by RNase/PI staining based flow cytometry analysis; assay type: functional
[7] = Cytotoxicity against human PBMC cells assessed as reduction in cell viability at 5 uM; assay type: toxicity, cell-based
MV4-11 [8] = assay: Induction of cell cycle arrest in human MV4-11 cells harboring FLT3-ITD mutant assessed as accumulation of cells at G0/G1 phase at 0.1 uM incubated for 24 hrs by RNase/PI staining based flow cytometry analysis; assay type: functional
HL-60 = assay: Antiproliferative activity against human HL-60 cells transfected with wild type FLT3 assessed as cell growth inhibition incubated for 72 hrs by CCK-8 assay; assay type: functional
Summary of the method: (§3)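 Cells kept at 37 °C, 5% CO2. MV4-11 grown in IMDM with 10% FBS. MOLM13, MOLM14, U937 and HL-60 grown in RPMI 1640 with 10% FBS. OCI-AML-2 grown in α-MEM with 20% FBS. Seeded at 1500-3000 cells/well and exposed to a concentration series for 72 h. Viability read by CCK8 absorbance at 450 nm.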

BaF3 [9] = assay: Antiproliferative activity against mouse BaF3 cells transfected with FLT3 ITD mutant harboring AML patient derived GLVQVTGSSDNEYFYVDFREYE sequence assessed as cell growth inhibition incubated for 72 hrs by CCK-8 assay; assay type: functional; summary of the method: as §1
BaF3 [10] = assay: Antiproliferative activity against mouse BaF3 cells transfected with FLT3 ITD mutant assessed as cell growth inhibition incubated for 72 hrs by CCK-8 assay; assay type: functional; summary of the method: as §1
BaF3 [11] = assay: Antiproliferative activity against mouse BaF3 cells transfected with TEL fused FLT3 K663Q mutant assessed as cell growth inhibition incubated for 72 hrs by CCK-8 assay; assay type: functional; summary of the method: as §1
BaF3 [12] = assay: Antiproliferative activity against mouse BaF3 cells transfected with TEL fused PDGFRbeta assessed as cell growth inhibition incubated for 72 hrs by CCK-8 assay; assay type: functional; summary of the method: as §1
[13] = Cmax in Sprague-Dawley rat at 1 mg/kg, iv; assay type: ADME, organism-based; design: dose 1 mg/kg, route iv; conditions: in vivo; summary of the method: as §2
[14] = target: T1, Receptor-type tyrosine-protein kinase FLT3 (Homo sapiens, UniProt P36888); assay: Inhibition of FLT3 (unknown origin) preincubated for 60 mins followed by ATP addition and measured after 1 hr by ADP-Glo assay
T1 sequence (P36888 whole entry): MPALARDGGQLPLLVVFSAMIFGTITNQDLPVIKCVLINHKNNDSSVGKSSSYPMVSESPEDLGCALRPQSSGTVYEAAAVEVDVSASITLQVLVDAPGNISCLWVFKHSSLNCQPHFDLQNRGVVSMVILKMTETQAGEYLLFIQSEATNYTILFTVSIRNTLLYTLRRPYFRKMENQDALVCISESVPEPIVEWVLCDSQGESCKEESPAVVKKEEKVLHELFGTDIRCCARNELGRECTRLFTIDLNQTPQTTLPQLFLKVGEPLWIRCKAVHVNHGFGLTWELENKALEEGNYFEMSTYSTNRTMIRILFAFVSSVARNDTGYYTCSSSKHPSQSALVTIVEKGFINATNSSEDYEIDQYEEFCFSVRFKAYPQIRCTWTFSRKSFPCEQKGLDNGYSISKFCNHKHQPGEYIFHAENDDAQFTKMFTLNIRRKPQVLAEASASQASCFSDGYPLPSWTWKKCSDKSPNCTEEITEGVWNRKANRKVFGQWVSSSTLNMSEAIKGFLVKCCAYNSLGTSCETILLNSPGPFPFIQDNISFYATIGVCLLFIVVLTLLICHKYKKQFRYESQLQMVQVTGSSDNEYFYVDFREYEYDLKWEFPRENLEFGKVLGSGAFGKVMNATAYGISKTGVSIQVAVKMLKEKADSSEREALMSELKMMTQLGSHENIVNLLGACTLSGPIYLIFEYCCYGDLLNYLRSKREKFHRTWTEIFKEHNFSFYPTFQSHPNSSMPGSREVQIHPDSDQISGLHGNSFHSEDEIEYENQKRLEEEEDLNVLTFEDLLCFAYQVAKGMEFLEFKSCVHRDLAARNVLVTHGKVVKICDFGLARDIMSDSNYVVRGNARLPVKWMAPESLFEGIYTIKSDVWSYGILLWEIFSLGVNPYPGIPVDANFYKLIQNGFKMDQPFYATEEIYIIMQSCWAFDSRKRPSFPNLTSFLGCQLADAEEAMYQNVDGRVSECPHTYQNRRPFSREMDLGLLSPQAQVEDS

MV4-11 [15] = assay: Induction of apoptosis in human MV4-11 cells harboring FLT3-ITD mutant assessed as increase in cleaved PARP level incubated for 24 hrs by Western blot analysis; assay type: functional, cell-based; conditions: dose 0.1-3 µM
[16] = AUC (0 to infinity) in Sprague-Dawley rat at 1 mg/kg, iv; assay type: ADME, organism-based; design: dose 1 mg/kg, route iv; conditions: in vivo; summary of the method: as §2
[17] = Cytotoxicity against CHL cells assessed as inhibition of cell growth; assay type: toxicity, cell-based, Cricetulus griseus; conditions: chinese hamster
MOLM-13 [18] = assay: Induction of apoptosis in human MOLM-13 cells harboring FLT3-ITD mutant assessed as increase in cleaved caspase-3 level incubated for 24 hrs by Western blot analysis; assay type: functional, cell-based; conditions: dose 0.1-3 µM
cells = assay type: functional; conditions: Homo sapiens, AML4; time 72 hrs
OCI-AML2 = assay: Antiproliferative activity against human OCI-AML2 cells transfected with wild type FLT3 assessed as cell growth inhibition incubated for 72 hrs by CCK-8 assay; assay type: functional; summary of the method: as §3
[19] = MRT (0 to t) in Sprague-Dawley rat at 10 mg/kg, po; assay type: ADME, organism-based; conditions: in vivo
Summary of the method: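 Sprague-Dawley rats were dosed either intravenously at 1 mg/kg or by oral gavage at 10 mg/kg. Plasma PK parameters were AUC(0-t), AUC(0-∞), MRT(0-t), T1/2, Tmax, Vz, CLz, Cmax and F%. Values are the mean ± SD of three independent animals.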

Question: What does the source list for `CC(=O)Nc1cc(Oc2ccc(NC(=O)Cc3ccccc3C(F)(F)F)cc2)ncn1`?
Answer: GI50 [1]: > 10 µM; GI50 (BaF3 [2]): > 10 µM; AUC(0-t) [3]: 1560 ng·h/mL; clearance [4]: 11.7 mL/min/kg; Activity (MV4-11 [5]): Dose-Dependent Effect; Activity (MOLM-13 [6]): Active; Activity [7]: Non-Toxic; Activity (MV4-11 [8]): Active; GI50 (HL-60): > 10 µM; GI50 (BaF3 [9]): 0.032 µM; GI50 (BaF3 [10]): 0.032 µM; GI50 (BaF3 [11]): 9.4 µM; GI50 (BaF3 [12]): 0.04 µM; Cmax [13]: 1030 ng/mL; IC50 [14]: 0.0908 µM; Activity (MV4-11 [15]): Dose-Dependent Effect; AUC(0-inf) [16]: 1590 ng·h/mL; GI50 [17]: > 10 µM; Activity (MOLM-13 [18]): Dose-Dependent Effect; GI50 (cells): > 10 µM; GI50 (OCI-AML2): > 10 µM; MRT last [19]: 4.5 h
